According to ChEMBL document CHEMBL1143412, “RSV604, a novel inhibitor of respiratory syncytial virus replication” (Antimicrob Agents Chemother, 2007):

How the values were obtained:
[1] = system: Respiratory syncytial virus; assay: Antiviral activity against RSV RSS infected human Hep2 cells assessed as inhibition of virus-induced cell death after 6 days by XTT assay; format: functional, organism-based; conditions: HEp-2, 144 h
Method in brief: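 HEp-2 cells seeded at 4 × 10³ per well in DMEM with 10% FBS, infected next day with RSV RSS dosed to give about 80% cytopathic effect by day 6. Serial compound dilutions (top 10 μM, 0.5% DMSO) present throughout. Viability read by XTT reduction after 6 days. EC50 taken as 50% reduction in virus-induced cell death.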

[2] = system: Respiratory syncytial virus; assay: Antiviral activity against RSV RSS infected human Hep2 cells assessed as reduction of viral antigen synthesis after 3 days by ELISA; format: functional, organism-based; conditions: HEp-2, 72 h
Method in brief: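 HEp-2 cells seeded at 5 × 10³ per well in DMEM/10% FBS for 24 h, infected with RSV RSS at MOI about 0.02, serial compound dilutions for 3 days. Cells fixed and permeabilised in methanol-acetone, blocked in milk-Tween. Probed with mouse anti-RSV monoclonal then HRP anti-mouse. Developed with o-phenylenediamine/H2O2, absorbance […].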

[3] = system: Respiratory syncytial virus; assay: Antiviral activity against RSV RSS infected human Hep2 cells after 5 days by plaque reduction assay; format: functional, organism-based; conditions: HEp-2, 120 h
Method in brief: (§1)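 HEp-2 monolayers in six-well plates infected with 0.2 ml of 500 PFU/ml virus. After 2 h, overlaid with DMEM, 2% FBS, 0.6% agarose plus compound dilution series. Incubated 5 days, formaldehyde-fixed, plaques stained with methylene blue or immunostained and counted. Activity expressed as percent of plaques in untreated infected wells.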

[4] = system: Respiratory syncytial virus; assay: Antiviral activity against RSV Long infected human Hep2 cells after 5 days by plaque reduction assay; format: functional, organism-based; conditions: HEp-2, 120 h; method in brief: as §1
[5] = system: Respiratory syncytial virus; assay: Antiviral activity against RSV A2 infected human Hep2 cells after 5 days by plaque reduction assay; format: functional, organism-based; conditions: A2, HEp-2, 120 h; method in brief: as §1
[6] = Cytotoxicity against RSV RSS infected human Hep2 cells after 6 days by XTT assay; format: cell-based, HEp-2
[7] = Therapeutic index, CC50 for human Hep2 cells to EC50 for RSV RSS; format: cell-based, HEp-2; conditions: read-out: Ratio CC50/EC50
Method in brief: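 Ratio of CC50 from uninfected HEp-2 XTT control plates to EC50 from RSV RSS-infected XTT plates, both read after 6 days.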

[8] = system: Respiratory syncytial virus; assay: Antiviral activity against RSV B infected human Hep2 cells after 5 days by plaque reduction assay; format: functional, organism-based; conditions: HEp-2, 120 h; method in brief: as §1
[9] = system: Respiratory syncytial virus; assay: Antiviral activity against DMSO-passaged wild type RSV RSS infected human Hep2 cells by plaque reduction assay; format: functional, organism-based; conditions: HEp-2; method in brief: as §1
[10] = system: Respiratory syncytial virus; assay: Antiviral activity against plaque picked RSV604-resistant RSV RSS from passage 2 in human Hep2 cells by plaque reduction assay; format: functional, organism-based; conditions: HEp-2; method in brief: as §1
[11] = system: Respiratory syncytial virus; assay: Drug resistance, ratio of EC50 for plaque picked RSV604-resistant RSV RSS from passage 2 to EC50 for DMSO-passaged wild type RSV RSS; format: functional
[12] = system: Respiratory syncytial virus; assay: Drug resistance, ratio of EC50 for plaque picked A-33903-resistant RSV RSS from passage 2 to EC50 for DMSO-passaged wild type RSV RSS; format: functional
[13] = system: Respiratory syncytial virus; assay: Antiviral activity against plaque picked A-33903-resistant RSV RSS from passage 2 in human Hep2 cells by plaque reduction assay; format: functional, organism-based; conditions: HEp-2; method in brief: as §1

Structure (SMILES)	EC50 [1] [µM]	EC50 [2] [µM]	EC50 [3] [µM]	EC50 [4] [µM]	EC50 [5] [µM]	CC50 at 144 h [6] [µM]	selectivity ratio [7]	EC50 [8] [µM]	EC50 [9] [µM]	EC50 [10] [µM]	fold change (FC) [11]	fold change (FC) [12]	EC50 [13] [µM]
COc1ccccc1C(=O)NC1N=C(c2ccccc2)c2ccccc2NC1=O (stereo unspecified)	3	1.1	1.4	1.2	1.2	> 50	> 16						
NC(=O)c1ncn([C@@H]2O[C@H](CO)[C@@H](O)[C@H]2O)n1 [RIBAVIRIN]	11.5	25.3	13.3	16.8	19			29	20.7	17.6	0.85		
COc1cc([N+](=O)[O-])ccc1C(=O)N[C@H]1N=C(c2ccccc2)c2ccccc2NC1=O	0.9	0.5	0.8	0.57		> 50	> 55	0.23	0.4			3.3	1.3
